# Experimental data published in ChEMBL document CHEMBL4715736, “Identification of anticancer agents based on the thieno[2,3-b]pyridine and 1H-pyrazole molecular scaffolds” (2016).
# What was measured:
# Type in all cases: functional
# CCRF-CEM [1] = assay: Growth inhibition of human CCRF-CEM cells assessed as cell growth at 0.01 uM incubated for 48 hrs by sulforhodamine B assay relative to control; details: read-out: Activity
# Outline: (§1)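 NCI Developmental Therapeutics Program NCI60 panel. Compounds that were active in the 10 µM one-dose screen went on to dose–response testing. Growth at each concentration is expressed relative to untreated control (100%). GI50 (concentration giving 50% of maximal inhibition of proliferation) and TGI (concentration giving total growth inhibition) were derived from the curves.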
# A549 [2] = assay: Growth inhibition of human A549/ATCC cells assessed as cell growth at 0.01 uM incubated for 48 hrs by sulforhodamine B assay relative to control; details: read-out: Activity; outline: as §1
# HT-29 = assay: Growth inhibition of human HT-29 cells assessed as cell growth at 0.01 uM incubated for 48 hrs by sulforhodamine B assay relative to control; details: read-out: Activity
# SF-268 [3] = assay: Growth inhibition of human SF-268 cells assessed as cell growth at 0.01 uM incubated for 48 hrs by sulforhodamine B assay relative to control; details: read-out: Activity
# SK-MEL-28 = assay: Growth inhibition of human SK-MEL-28 cells assessed as cell growth at 0.01 uM incubated for 48 hrs by sulforhodamine B assay relative to control; details: read-out: Activity
# MDA-MB-231 [4] = assay: Growth inhibition of human MDA-MB-231 cells assessed as cell growth at 0.01 uM incubated for 48 hrs by sulforhodamine B assay relative to control; details: read-out: Activity
# T47D [5] = assay: Growth inhibition of human T47D cells assessed as cell growth at 0.01 uM incubated for 48 hrs by sulforhodamine B assay relative to control; details: read-out: Activity
# CCRF-CEM [6] = assay: Growth inhibition of human CCRF-CEM cells assessed as cell growth at 0.1 uM incubated for 48 hrs by sulforhodamine B assay relative to control; details: read-out: Activity; outline: as §1
# HCT-116 = assay: Growth inhibition of human HCT-116 cells assessed as cell growth at 0.1 uM incubated for 48 hrs by sulforhodamine B assay relative to control; details: read-out: Activity
# HCT-15 = assay: Growth inhibition of human HCT-15 cells assessed as cell growth at 0.1 uM incubated for 48 hrs by sulforhodamine B assay relative to control; details: read-out: Activity
# SNB-75 = assay: Growth inhibition of human SNB-75 cells assessed as cell growth at 0.1 uM incubated for 48 hrs by sulforhodamine B assay relative to control; details: read-out: Activity
# Malme-3M [7] = assay: Growth inhibition of human Malme-3M cells assessed as cell growth at 0.1 uM incubated for 48 hrs by sulforhodamine B assay relative to control; details: read-out: Activity
# UACC-257 = assay: Growth inhibition of human UACC-257 cells assessed as cell growth at 0.1 uM incubated for 48 hrs by sulforhodamine B assay relative to control; details: read-out: Activity
# OVCAR-8 = assay: Growth inhibition of human OVCAR-8 cells assessed as cell growth at 0.1 uM incubated for 48 hrs by sulforhodamine B assay relative to control; details: read-out: Activity
# A498 = assay: Growth inhibition of human A498 cells assessed as cell growth at 0.1 uM incubated for 48 hrs by sulforhodamine B assay relative to control; details: read-out: Activity; outline: as §1
# RXF 393 [8] = assay: Growth inhibition of human RXF 393 cells assessed as cell growth at 0.1 uM incubated for 48 hrs by sulforhodamine B assay relative to control; details: read-out: Activity
# TK-10 = assay: Growth inhibition of human TK-10 cells assessed as cell growth at 0.1 uM incubated for 48 hrs by sulforhodamine B assay relative to control; details: read-out: Activity
# SF-539 = assay: Growth inhibition of human SF-539 cells assessed as cell growth at 1 uM incubated for 48 hrs by sulforhodamine B assay relative to control; details: read-out: Activity
# U-251 = assay: Growth inhibition of human U-251 cells assessed as cell growth at 1 uM incubated for 48 hrs by sulforhodamine B assay relative to control; details: read-out: Activity
# Malme-3M [9] = assay: Growth inhibition of human Malme-3M cells assessed as cell growth at 1 uM incubated for 48 hrs by sulforhodamine B assay relative to control; details: read-out: Activity
# NCI/ADR-RES = assay: Growth inhibition of human NCI/ADR-RES cells assessed as cell growth at 1 uM incubated for 48 hrs by sulforhodamine B assay relative to control; details: read-out: Activity
# MDA-MB-231 [10] = assay: Growth inhibition of human MDA-MB-231 cells assessed as cell growth at 1 uM incubated for 48 hrs by sulforhodamine B assay relative to control; details: read-out: Activity
# MDA-MB-468 = assay: Growth inhibition of human MDA-MB-468 cells assessed as cell growth at 1 uM incubated for 48 hrs by sulforhodamine B assay relative to control; details: read-out: Activity
# HOP-62 = assay: Growth inhibition of human HOP-62 cells assessed as cell growth at 100 uM incubated for 48 hrs by sulforhodamine B assay relative to control; details: read-out: Activity
# OVCAR-4 = assay: Growth inhibition of human OVCAR-4 cells assessed as cell growth at 100 uM incubated for 48 hrs by sulforhodamine B assay relative to control; details: read-out: Activity
# CAKI-1 [11] = assay: Growth inhibition of human CAKI-1 cells assessed as cell growth at 100 uM incubated for 48 hrs by sulforhodamine B assay relative to control; details: read-out: Activity; outline: as §1
# RXF 393 [12] = assay: Growth inhibition of human RXF 393 cells assessed as cell growth at 100 uM incubated for 48 hrs by sulforhodamine B assay relative to control; details: read-out: Activity
# A549 [13] = assay: Growth inhibition of human A549/ATCC cells incubated for 48 hrs by sulforhodamine B assay; details: for CC50: read-out: LC50 (the source's name); outline: as §1
# HCC 2998 = assay: Growth inhibition of human HCC 2998 cells incubated for 48 hrs by sulforhodamine B assay; details: for CC50: read-out: LC50 (the source's name)
# SF-268 [14] = assay: Growth inhibition of human SF-268 cells incubated for 48 hrs by sulforhodamine B assay
# Outline: (§2)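 NCI DTP 60-line human tumour panel. Dose-response curves were run only for ligands active in the initial 10 µM screen. GI50 (concentration giving 50% of maximal inhibition of proliferation) and TGI (concentration giving total growth inhibition) were derived from these curves.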
# Malme-3M [15] = assay: Growth inhibition of human Malme-3M cells incubated for 48 hrs by sulforhodamine B assay
# Outline: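 NCI60 panel at the NCI Developmental Therapeutics Program. Only compounds active in the 10 µM screen went to dose-response testing. GI50, the concentration giving 50% of maximal inhibition of proliferation, and TGI, the concentration giving total growth inhibition, were derived from the dose-response curves.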
# CAKI-1 [16] = assay: Growth inhibition of human CAKI-1 cells incubated for 48 hrs by sulforhodamine B assay; details: for CC50: read-out: LC50 (the source's name); outline: as §1
# RXF 393 [17] = assay: Growth inhibition of human RXF 393 cells incubated for 48 hrs by sulforhodamine B assay; details: for CC50: read-out: LC50 (the source's name); outline: as §2
# T47D [18] = assay: Growth inhibition of human T47D cells incubated for 48 hrs by sulforhodamine B assay; details: for CC50: read-out: LC50 (the source's name); outline: as §2
# 786-0 = assay: Growth inhibition of human 786-0 cells assessed as cell growth at 100 uM incubated for 48 hrs by sulforhodamine B assay relative to control; details: read-out: Activity
structure (smiles),measurement,setting,value
Cc1cc(C)c(NC(=O)c2sc3nc4c(cc3c2N)CN(Cc2ccccc2)CC4)c(C)c1,growth at 0.01 µM,CCRF-CEM [1],100%
same,growth at 0.01 µM,A549 [2],96%
same,growth at 0.01 µM,HT-29,105%
same,growth at 0.01 µM,SF-268 [3],98%
same,growth at 0.01 µM,SK-MEL-28,97%
same,growth at 0.01 µM,MDA-MB-231 [4],100%
same,growth at 0.01 µM,T47D [5],90%
same,growth at 0.1 µM,CCRF-CEM [6],97%
same,growth at 0.1 µM,HCT-116,97%
same,growth at 0.1 µM,HCT-15,93%
same,growth at 0.1 µM,SNB-75,94%
same,growth at 0.1 µM,Malme-3M [7],102%
same,growth at 0.1 µM,UACC-257,93%
same,growth at 0.1 µM,OVCAR-8,97%
same,growth at 0.1 µM,A498,91%
same,growth at 0.1 µM,RXF 393 [8],89%
same,growth at 0.1 µM,TK-10,104%
same,growth at 1 µM,SF-539,88%
same,growth at 1 µM,U-251,92%
same,growth at 1 µM,Malme-3M [9],76%
same,growth at 1 µM,NCI/ADR-RES,69%
same,growth at 1 µM,MDA-MB-231 [10],89%
same,growth at 1 µM,MDA-MB-468,63%
same,growth at 100 µM,HOP-62,7%
same,growth at 100 µM,OVCAR-4,28%
same,growth at 100 µM,CAKI-1 [11],4%
same,growth at 100 µM,RXF 393 [12],-15%
same,GI50,A549 [13],4.11 µM
same,TGI,A549 [13],> 100 µM
same,CC50,A549 [13],> 100 µM
same,GI50,HCC 2998,5.33 µM
same,TGI,HCC 2998,38.4 µM
same,CC50,HCC 2998,> 100 µM
same,GI50,SF-268 [14],6.93 µM
same,LC50 (concentration killing 50% of cells),SF-268 [14],> 100 µM
same,TGI,SF-268 [14],64.8 µM
same,GI50,Malme-3M [15],3.44 µM
same,LC50,Malme-3M [15],> 100 µM
same,TGI,Malme-3M [15],42 µM
same,GI50,CAKI-1 [16],2.81 µM
same,TGI,CAKI-1 [16],> 100 µM
same,CC50,CAKI-1 [16],> 100 µM
same,GI50,RXF 393 [17],2.45 µM
same,TGI,RXF 393 [17],18.5 µM
same,CC50,RXF 393 [17],> 100 µM
same,GI50,T47D [18],2.62 µM
same,TGI,T47D [18],> 100 µM
same,CC50,T47D [18],> 100 µM
CCc1cccc(C)c1NC(=O)c1sc2nc3c(cc2c1N)C(=O)CCC3,growth at 0.01 µM,CCRF-CEM [1],97%
same,growth at 0.01 µM,A549 [2],96%
same,growth at 0.01 µM,SF-268 [3],97%
same,growth at 0.01 µM,SK-MEL-28,90%
same,growth at 0.01 µM,MDA-MB-231 [4],97%
same,growth at 0.01 µM,T47D [5],97%
same,growth at 0.1 µM,CCRF-CEM [6],90%
same,growth at 0.1 µM,HCT-116,96%
same,growth at 0.1 µM,HCT-15,92%
same,growth at 0.1 µM,SNB-75,75%
same,growth at 0.1 µM,Malme-3M [7],86%
same,growth at 0.1 µM,UACC-257,82%
same,growth at 0.1 µM,OVCAR-8,97%
same,growth at 0.1 µM,A498,72%
same,growth at 0.1 µM,RXF 393 [8],74%
same,growth at 1 µM,SF-539,8%
same,growth at 1 µM,U-251,37%
same,growth at 1 µM,Malme-3M [9],31%
same,growth at 1 µM,NCI/ADR-RES,33%
same,growth at 1 µM,MDA-MB-231 [10],51%
same,growth at 1 µM,MDA-MB-468,-8%
same,growth at 100 µM,HOP-62,28%
same,growth at 100 µM,OVCAR-4,10%
same,growth at 100 µM,786-0,11%
same,growth at 100 µM,CAKI-1 [11],12%
same,growth at 100 µM,RXF 393 [12],5%
same,GI50,A549 [13],0.593 µM
same,TGI,A549 [13],> 100 µM
same,CC50,A549 [13],> 100 µM
same,GI50,HCC 2998,1.33 µM
same,TGI,HCC 2998,> 100 µM
same,CC50,HCC 2998,> 100 µM
same,GI50,SF-268 [14],3.04 µM
same,LC50 (concentration killing 50% of cells),SF-268 [14],> 100 µM
same,TGI,SF-268 [14],> 100 µM
same,LC50,Malme-3M [15],> 100 µM
same,TGI,Malme-3M [15],97.2 µM
same,GI50,CAKI-1 [16],0.511 µM
same,TGI,CAKI-1 [16],> 100 µM
same,CC50,CAKI-1 [16],> 100 µM
same,GI50,RXF 393 [17],0.202 µM
same,CC50,RXF 393 [17],> 100 µM
same,GI50,T47D [18],0.517 µM
same,TGI,T47D [18],≥ 100 µM
same,CC50,T47D [18],> 100 µM
